These results are taken from ChEMBL document CHEMBL1145062, “Conformationally defined retinoic acid analogues. 5. Large-scale synthesis and mammary cancer chemopreventive activity for (2E,4E,6Z,8E)-8-(3',4'-dihydro-1'(2'H)-naphthalen-1'-ylidene)-3,7-dimethyl-2,4,6-octatrienoic acid (9cUAB30)” (2003).

In assay [1] the test system is Rattus norvegicus. The experiment in a line: Anti cancer activity of compound was measured by final body weight(g) of rat in 100 mg/kg diet after MNU intravenous injection. It is filed as functional. An outline of the steps: (§1)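 Female rats housed five per cage on 4% Teklad rodent diet; single intravenous MNU via jugular vein at 50 days of age. Retinoid mixed into diet (Patterson–Kelly liquid–solid blender; stability checked by HPLC) and fed continuously from 53 days of age; n = 20 per group; diet-only MNU control group. Weighed weekly; body weight and liver, uterus, ovary weights (g per 100 g body weight) taken at study end.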

Assay [2] deals with Rattus norvegicus. Description: Anti cancer activity of compound was measured by final body weight(g) of rat in 200 mg/kg diet after MNU intravenous injection. The assay is classed as functional. An outline of the steps: as §1
Assay [3] relates to Rattus norvegicus. Description: Anti cancer activity of compound was measured by weight of liver in gram per 100 g body weight of rat in 100 mg/kg diet after MNU intravenous injection. It is filed as functional. Put shortly: as §1
Assay [4] has as its system Rattus norvegicus. Description: Anti cancer activity of compound was measured by weight of liver in gram per 100 g body weight of rat in 200 mg/kg diet after MNU intravenous injection. It is filed as functional. An outline of the steps: as §1
Assay [5] concerns Rattus norvegicus. Description: Anti cancer activity of compound was measured by weight of uterus in gram per 100 g body weight of rat in 100 mg/kg diet after MNU intravenous injection. The assay is classed as functional. An outline of the steps: as §1
The test system of assay [6] is Rattus norvegicus. The experiment in a line: Anti cancer activity of compound was measured by weight of uterus in gram per 100 g body weight of rat in 200 mg/kg diet after MNU intravenous injection. It is filed as functional. An outline of the steps:
as §1

Assay [7] deals with Rattus norvegicus. The experiment in a line: Anti cancer activity of compound was measured by weight of ovaries in gram per 100 g body weight of rat in 200 mg/kg diet after MNU intravenous injection. The assay is classed as functional, Female gonad. An outline of the steps: as §1
The test system of assay [8] is Rattus norvegicus. The experiment in a line: Anti cancer activity of compound was measured by weight of ovaries in gram per 100 g body weight of rat in 100 mg/kg diet after MNU intravenous injection. The assay is classed as functional, Female gonad. An outline of the steps: as §1

SMILES strings stand for the structures.

Turning to `CC(=C\C=C\C(C)=C\C(=O)O)/C=C1\CCCc2ccccc21`, the Body weight in the assay with Rattus norvegicus [1] is 271 g; in the assay on Rattus norvegicus [2], 272 g. Also, the Organ weight in the assay with Rattus norvegicus [3] is listed as 2.96 g; with Rattus norvegicus [4], 3.11 g; in the assay on Rattus norvegicus [5] it was 0.16 g; with Rattus norvegicus [6] it was 0.21 g; in the assay with Rattus norvegicus [7], 0.052 g; with Rattus norvegicus [8] it was 0.046 g.
